Active and inactive are the calls of the source. The calls are words filed in the database; no cut-off is given here.
Key:
[1] = Drug uptake in spleen tumor of F1 mouse implanted with mouse S37 cells assessed as normalized fluorescence at 2.5 mg/kg, iv measured up to 24 hrs post injection in presence of He-Ne laser radiation by local fluorescence spectroscopic analysis; format: ADME, organism-based; settings: in vivo
In short: (§1)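 Single iv dose of 2.5 mg/kg given to F1 mice bearing S37 sarcoma. Skin, muscle, liver, kidney, spleen and tumor taken from three animals each at 0.25, 0.5, 2, 4 and 24 h and read ex vivo by contact local fluorescence spectroscopy. He–Ne 632.8 nm excitation; 640–900 nm integral normalized to backscattered laser signal (FN).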

[2] = Drug distribution in mouse S37 cell nuclear membrane at 1 uM for 4 hrs by laser scanning confocal microscopic analysis; format: ADME
In short: (§2)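 Mouse sarcoma S37 cells exposed to 1 μM photosensitizer for 4 h, then imaged by laser scanning confocal microscopy with a 63×/1.46 oil objective. Excitation 543 nm at 10 μW; emission collected above 655 nm on an APD detector. Intracellular localization judged against transmitted-light images.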

[3] = Drug uptake in tumor of F1 mouse implanted with mouse S37 cells at 2.5 mg/kg, iv measured after 24 hrs in presence of He-Ne laser radiation by local fluorescence spectroscopic analysis; format: ADME, organism-based, Neoplasm; settings: in vivo; in short: as §1
[4] = Drug distribution in mouse S37 cell cytoplasmic vesicles at 1 uM for 4 hrs by laser scanning confocal microscopic analysis; format: ADME; in short: as §2
[5] = Dark toxicity against mouse S37 cells assessed as cell growth inhibition up to 15 uM after 24 hrs by MTT assay; format: cell-based; settings: s37, 24 h
In short: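 S37 mouse sarcoma cells in DMEM with 2 mM L-glutamine and 10% FBS, 37 °C, 5% CO2. Compound added 24 h after plating and kept without irradiation for 24 h in the dark. Survival scored visually and by MTT colorimetry.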

[6] = Drug uptake in skin tumor of F1 mouse implanted with mouse S37 cells assessed as normalized fluorescence at 2.5 mg/kg, iv measured up to 24 hrs in presence of He-Ne laser radiation by local fluorescence spectroscopic analysis; format: ADME, organism-based; settings: in vivo
In short: (§3)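 S37 sarcoma-bearing immunocompetent F1 mice (18−22 g) given PS 2.5 mg/kg iv. Animals sacrificed at 0.25, 0.5, 2, 4 and 24 h, with three animals per time point. Skin, tumor and organ samples were read ex vivo by contact local fluorescence spectroscopy under He−Ne 632.8 nm excitation. Integrated 640−900 nm emission was normalized to the backscattered laser signal to give FN.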

[7] = Drug uptake in kidney tumor of F1 mouse implanted with mouse S37 cells assessed as normalized fluorescence at 2.5 mg/kg, iv measured up to 24 hrs post injection in presence of He-Ne laser radiation by local fluorescence spectroscopic analysis; format: ADME, organism-based; settings: in vivo; in short: as §1
[8] = Drug distribution in mouse S37 cell membrane at 1 uM for 4 hrs by laser scanning confocal microscopic analysis; format: ADME, cell-based; in short: as §2
[9] = Phototoxicity against mouse S37 cells implanted in F1 mouse assessed as tumor growth inhibition at 2.5 mg/kg, iv preincubated for 15 mins with subsequent 150 J/cm2 irradiation measured on day 15 post irradiation relative to control; format: functional; settings: S37, light or radiation study, read-out: TGI
In short: (§4)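 S37 sarcoma mice treated on day 7 of tumor growth with compound iv; tumors 140–160 mm3 beforehand, droperidol 0.25 mg ip as anesthetic. LED irradiation at 800 ± 21 nm, 100 mW/cm2, 150 J/cm2, given 15 or 30 min after dosing. Controls got iv 0.9% NaCl. Volume = d1×d2×d3×0.52; TGI = […]×100%.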

[10] = Drug distribution in mouse S37 cell cytoplasm at 1 uM for 4 hrs by laser scanning confocal microscopic analysis; format: ADME; in short: as §2
[11] = Phototoxicity against mouse S37 cells implanted in F1 mouse assessed as tumor growth inhibition at 2.5 mg/kg, iv preincubated for 30 mins with subsequent 150 J/cm2 irradiation measured on day 8 post irradiation relative to control; format: functional; settings: S37, light or radiation study, read-out: TGI; in short: as §4
[12] = Phototoxicity against mouse S37 cells implanted in F1 mouse assessed as tumor growth inhibition at 5 mg/kg, iv preincubated for 15 mins with subsequent 150 J/cm2 irradiation measured on day 20 post irradiation relative to control; format: functional; settings: S37, light or radiation study, read-out: TGI; in short: as §4
[13] = Phototoxicity against mouse S37 cells implanted in F1 mouse assessed as tumor growth inhibition at 2.5 mg/kg, iv preincubated for 30 mins with subsequent 150 J/cm2 irradiation measured on day 18 post irradiation relative to control; format: functional; settings: S37, light or radiation study, read-out: TGI; in short: as §4
[14] = Phototoxicity against mouse S37 cells implanted in F1 mouse assessed as tumor growth inhibition at 2.5 mg/kg, iv preincubated for 30 mins with subsequent 150 J/cm2 irradiation measured on day 15 post irradiation relative to control; format: functional; settings: S37, light or radiation study, read-out: TGI; in short: as §4
[15] = Phototoxicity against mouse S37 cells implanted in F1 mouse assessed as tumor growth inhibition at 2.5 mg/kg, iv preincubated for 30 mins with subsequent 150 J/cm2 irradiation measured on day 11 post irradiation relative to control; format: functional; settings: S37, light or radiation study, read-out: TGI; in short: as §4
[16] = Drug uptake in tumor of F1 mouse implanted with mouse S37 cells at 2.5 mg/kg, iv measured after 2 hrs in presence of He-Ne laser radiation by local fluorescence spectroscopic analysis; format: ADME, organism-based, Neoplasm; settings: in vivo; in short: as §1
[17] = Phototoxicity against mouse S37 cells implanted in F1 mouse assessed as tumor growth inhibition at 2.5 mg/kg, iv preincubated for 30 mins with subsequent 150 J/cm2 irradiation measured on day 20 post irradiation relative to control; format: functional; settings: S37, light or radiation study, read-out: TGI; in short: as §4
Mus musculus = assay: Toxicity in F1 mouse implanted with mouse S37 cells at 2.5 mg/kg, iv preincubated for 15 to 30 mins with subsequent 150 J/cm2 irradiation measured up to 16 days post irradiation; format: organism-based; settings: in vivo, 384 h
In short: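 F1 mice bearing S37 sarcoma (140−160 mm3) were treated on day 7 of tumour growth with 2.5 or 5.0 mg/kg iv; controls received iv 0.9% NaCl. Animals were anaesthetised with droperidol 0.25 mg/animal ip. LED irradiation (800 ± 21 nm, 100 mW/cm2, 150 J/cm2) followed 15 or 30 min after dosing. Tumour volume was calculated as d1×d2×d3×0.52, with TGI computed versus controls. Tumour-free animals were followed for 90 d.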

[18] = Drug distribution in mouse S37 cell cytoplasmic vesicles at 1 uM for 4 hrs by microspectroscopy; format: ADME
[19] = Drug uptake in liver tumor of F1 mouse implanted with mouse S37 cells assessed as normalized fluorescence at 2.5 mg/kg, iv measured up to 24 hrs post injection in presence of He-Ne laser radiation by local fluorescence spectroscopic analysis; format: ADME, organism-based; settings: in vivo; in short: as §1
[20] = Phototoxicity against mouse S37 cells implanted in F1 mouse assessed as tumor growth inhibition at 5 mg/kg, iv preincubated for 30 mins with subsequent 150 J/cm2 irradiation measured on day 18 post irradiation relative to control; format: functional; settings: S37, light or radiation study, read-out: TGI; in short: as §4
[21] = Drug uptake in tumor of F1 mouse implanted with mouse S37 cells assessed as normalized fluorescence units at 2.5 mg/kg, iv measured after 30 mins in presence of He-Ne laser radiation by local fluorescence spectroscopic analysis; format: ADME, organism-based, Neoplasm; settings: in vivo, 0.5 h; in short: as §3
Sarcoma M1 = assay: Phototoxicity against rat Sarcoma M1 cells implanted in rat assessed as coagulative tumor necrosis at 2.5 mg/kg, ip administered as single dose on day 11 post inoculation followed by 300 J/cm2 irradiation after 2.5 to 3 hrs measured on day 2 post photodynamic therapy by hematoxylin and eosin staining based assay; format: functional, organism-based

In the case of CCCO/N=C(\C)c1c(C)c2cc3nc(c4c5[nH]c(cc6nc(cc1[nH]2)[C@H](C)[C@H]6CC)c(C)c5C(=O)N(OCCC)C4=O)[C@@H](CCC(=O)OC)[C@@H]3C, the Drug uptake [1] is reported as “Active”, the Drug uptake [2] is reported as “Not Active” and the Drug uptake [3] is reported as “Not Active”. The Drug uptake [4] was “Active”, the Activity [5] was “Non-Toxic” and the Flu intensity [6] was 2 RU. The Drug uptake [7] was “Active”, the Drug uptake [8] was “Not Active” and the inhibition in vivo at 2.5 mg/kg [9] was 100%. The Drug uptake [10] was “Not Active”, the inhibition in vivo at 2.5 mg/kg [11] was 100% and the inhibition in vivo at 5 mg/kg [12] was 100%. The inhibition in vivo at 2.5 mg/kg [13] was 77.1%, the inhibition in vivo at 2.5 mg/kg [14] was 81.5% and the inhibition in vivo at 2.5 mg/kg [15] was 88.6%. The Drug uptake [16] was “Active”, the inhibition in vivo at 2.5 mg/kg [17] was 65.9% and the Activity (Mus musculus) was “Non-Toxic”. The Drug uptake [18] was “Active” and the Drug uptake [19] was “Active”.
For CCCO/N=C(\C)c1c(C)c2cc3nc(c4c5[nH]c(cc6nc(cc1[nH]2)[C@@H](C)[C@@H]6CC)c(C)c5C(=O)N(OCCC)C4=O)[C@H](CCC(=O)NCCSSCCNC(=O)CC[C@@H]1c2nc(cc4[nH]c(cc5nc(cc6[nH]c7c2C(=O)N(OCCC)C(=O)c7c6C)[C@H](CC)[C@H]5C)c(/C(C)=N/OCCC)c4C)[C@H]1C)[C@H]3C, the Drug uptake [1] was “Active”, the Drug uptake [2] was “Not Active” and the Drug uptake [3] was “Not Active”. For the same molecule, the Drug uptake [4] was “Active”, the Activity [5] was “Non-Toxic” and the inhibition in vivo at 5 mg/kg [20] was 100%. The Flu intensity [6] was 2 RU, the Drug uptake [7] was “Active” and the Drug uptake [8] was “Not Active”. For the same molecule, the Drug uptake [10] was “Not Active”, the inhibition in vivo at 2.5 mg/kg [11] was 100% and the inhibition in vivo at 2.5 mg/kg [13] was 88%. It also gave an inhibition in vivo at 2.5 mg/kg [14] of 93.9%, a Flu intensity [21] of 4 RU and an inhibition in vivo at 2.5 mg/kg [15] of 97.4%. For the same molecule, the Drug uptake [16] was “Active”, the inhibition in vivo at 2.5 mg/kg [17] was 75.5% and the Activity (Mus musculus) was “Non-Toxic”. The Activity (Sarcoma M1) was “Active”, the Drug uptake [18] was “Active” and the Drug uptake [19] was “Active”.

— ChEMBL document CHEMBL4024769, “Synthesis and Investigation of Photophysical and Biological Properties of Novel S-Containing Bacteriopurpurinimides” (J Med Chem, 2017)
